Results reported in ChEMBL document CHEMBL1156912, “Subtlety of the structure-affinity and structure-efficacy relationships around a nonpeptide oxytocin receptor agonist” (J Med Chem, 2010).
The source made the active and inactive calls. The rule behind the calls is not given here.

How the values were obtained:
[1] = target: T1, Oxytocin receptor (Homo sapiens, UniProt P30559); assay: Displacement of [3H]AVP from human oxytocin receptor expressed in CHO cells; assay type: cell-based
T1 sequence (P30559 whole entry): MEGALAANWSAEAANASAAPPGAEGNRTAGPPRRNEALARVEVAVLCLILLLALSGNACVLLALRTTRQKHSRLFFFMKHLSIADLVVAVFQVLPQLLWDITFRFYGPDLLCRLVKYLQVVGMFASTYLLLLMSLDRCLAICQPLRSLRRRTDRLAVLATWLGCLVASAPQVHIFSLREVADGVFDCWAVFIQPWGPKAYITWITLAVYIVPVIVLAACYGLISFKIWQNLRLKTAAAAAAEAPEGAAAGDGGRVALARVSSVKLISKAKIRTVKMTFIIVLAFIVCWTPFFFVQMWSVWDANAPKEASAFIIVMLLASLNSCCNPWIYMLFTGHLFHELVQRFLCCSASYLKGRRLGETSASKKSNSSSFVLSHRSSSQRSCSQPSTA
Method in brief: (§1)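 Membranes came from CHO cells stably expressing the human receptor; OT-R and V1a-R cells were treated overnight with 5 mM butyrate. Membrane protein was 10–15 μg (OT, V1a) or 5 μg (V2), incubated 30 min at 30 °C in 50 mM Tris-HCl, 5 mM MgCl2, 1 mg/mL BSA, pH 7.4, with 1–2 nM [3H]AVP and competitor 0.1 pM–100 μM. Nonspecific binding: 10 μM AVP. Filtration, then Ki via Cheng–Prusoff. Mean ± SEM of ≥3 experiments in triplicate.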

[2] = target: T2, Oxytocin receptor (Homo sapiens) (UniProt P30559); assay: Activity at human oxytocin receptor expressed in CHO cells assessed as inositol phosphate accumulation; assay type: functional, cell-based
T2 sequence (whole entry): T1 sequence (P30559 whole entry)
Method in brief: (§2)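 Agonist mode on CHO cells stably expressing human OT receptor: 30 min at 37 °C with ligand, 10 fM–100 μM, ≤1% final DMSO. IP1 accumulation was read by IP-One HTRF, ΔF from the 665/620 ratio. K_act is the EC50 from the sigmoidal fit. Emax is % of the 1 μM OT maximal response. Single-concentration lines are % of OT maximum, n = 2. Mean of ≥3 experiments in triplicate.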

[3] = target: T2, Oxytocin receptor (Homo sapiens); assay: Activity at human oxytocin receptor expressed in CHO cells assessed as inositol phosphate accumulation at 1 uM; assay type: functional, cell-based; method in brief: as §2
[4] = target: T3, Vasopressin V1a receptor (Homo sapiens, UniProt P37288); assay: Displacement of [3H]AVP from human vasopressin V1a receptor expressed in CHO cells; assay type: cell-based; method in brief: as §1
Target sequence in this assay (P37288 whole entry): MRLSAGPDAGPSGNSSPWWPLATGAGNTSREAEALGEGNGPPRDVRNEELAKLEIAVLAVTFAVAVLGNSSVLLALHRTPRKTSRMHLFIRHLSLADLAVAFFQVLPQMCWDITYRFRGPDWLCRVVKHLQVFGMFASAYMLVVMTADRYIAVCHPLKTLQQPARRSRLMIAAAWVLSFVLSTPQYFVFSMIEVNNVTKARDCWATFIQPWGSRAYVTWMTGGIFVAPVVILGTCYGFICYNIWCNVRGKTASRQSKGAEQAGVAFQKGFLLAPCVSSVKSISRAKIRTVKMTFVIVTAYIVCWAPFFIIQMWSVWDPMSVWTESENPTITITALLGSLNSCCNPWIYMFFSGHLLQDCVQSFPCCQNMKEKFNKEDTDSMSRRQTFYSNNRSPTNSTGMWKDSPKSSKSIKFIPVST

[5] = target: T3, Vasopressin V1a receptor; assay: Activity at human vasopressin V1a receptor expressed in CHO cells assessed as inositol phosphate accumulation; assay type: functional, cell-based
Method in brief: (§3)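 Human V1a-expressing CHO cells, 80000 cells/well, exposed to ligand for 30 min at 37 °C. IP1 was measured by HTRF IP-One. EC50 (K_act) from the dose–response curve. Emax is relative to the 1 μM AVP maximum. Weak responses are reported as % of AVP maximum at 1 μM ligand.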
Target sequence in this assay (P37288 whole entry, looked up): as the sequence (P37288 whole entry) above

[6] = target: T3, Vasopressin V1a receptor; assay: Activity at human vasopressin V1a receptor expressed in CHO cells assessed as inhibition of agonist-induced inositol phosphate accumulation; assay type: functional, cell-based
Method in brief: (§4)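 Human V1a receptor in stably transfected CHO cells, seeded at 80000 cells/well overnight. Cells were preincubated 10 min at 37 °C with ligand (10 fM–100 μM, ≤1% final DMSO), then challenged with 2 nM AVP for 30 min. IP1 was read by IP-One HTRF. K_inact was derived by Cheng–Prusoff-type correction using AVP K_act 1.20 nM. Fixed-concentration lines are % inhibition, n = 2.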
Target sequence in this assay (P37288 whole entry, looked up): as the sequence (P37288 whole entry) above

[7] = target: T4, Vasopressin V2 receptor (Homo sapiens, UniProt P30518); assay: Displacement of [3H]AVP from human vasopressin V2 receptor expressed in CHO cells; assay type: cell-based; method in brief: as §1
T4 sequence (P30518 whole entry): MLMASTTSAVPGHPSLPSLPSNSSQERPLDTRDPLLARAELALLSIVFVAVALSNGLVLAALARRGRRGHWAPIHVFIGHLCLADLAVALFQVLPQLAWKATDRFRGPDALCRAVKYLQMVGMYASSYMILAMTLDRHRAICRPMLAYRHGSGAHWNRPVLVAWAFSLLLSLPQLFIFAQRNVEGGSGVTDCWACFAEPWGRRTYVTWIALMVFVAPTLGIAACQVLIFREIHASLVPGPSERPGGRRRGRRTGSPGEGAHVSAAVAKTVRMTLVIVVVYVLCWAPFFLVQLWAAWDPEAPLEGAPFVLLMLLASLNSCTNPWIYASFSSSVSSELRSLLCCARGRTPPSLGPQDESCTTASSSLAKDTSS

[8] = target: T4, Vasopressin V2 receptor; assay: Activity at human vasopressin V2 receptor expressed in CHO cells assessed as cAMP accumulation; assay type: functional, cell-based
Method in brief: (§5)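 V2-R agonism in CHO cells at 1000 cells/well, stimulated 30 min at 37 °C in D-MEM containing 0.1 mM Ro-20-1724 and 1 mg/mL BSA. cAMP was read by cAMP dynamic 2 HTRF. K_act from the sigmoidal fit. Emax is % of the 0.1 μM AVP response. Single-concentration values are % of AVP maximum.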

[9] = target: T4, Vasopressin V2 receptor; assay: Activity at human vasopressin V2 receptor expressed in CHO cells assessed as cAMP accumulation at 1 uM; assay type: functional, cell-based; method in brief: as §5
[10] = target: T2, Oxytocin receptor (Homo sapiens); assay: Activity at human oxytocin receptor expressed in CHO cells assessed as inhibition of agonist-induced inositol phosphate accumulation at 1 uM; assay type: functional, cell-based; design: scale not given: the % may be the effect or the level left
[11] = target: T3, Vasopressin V1a receptor; assay: Activity at human vasopressin V1a receptor expressed in CHO cells by NFAT-luciferase gene reporter assay; assay type: cell-based
[12] = target: T4, Vasopressin V2 receptor; assay: Activity at human vasopressin V2 receptor expressed in CHO cells assessed as inhibition of agonist-induced cAMP accumulation at 1 uM; assay type: functional, cell-based
[13] = target: T2, Oxytocin receptor (Homo sapiens); assay: Activity at human oxytocin receptor expressed in CHO cells assessed as inhibition of agonist-induced inositol phosphate accumulation; assay type: functional, cell-based
[14] = target: T3, Vasopressin V1a receptor; assay: Activity at human vasopressin V1a receptor expressed in CHO cells assessed as inositol phosphate accumulation at 1 uM; assay type: functional, cell-based; method in brief: as §3
Target sequence in this assay (P37288 whole entry, looked up): as the sequence (P37288 whole entry) above

[15] = target: T4, Vasopressin V2 receptor; assay: Activity at human vasopressin V2 receptor expressed in CHO cells assessed as inhibition of agonist-induced cAMP accumulation; assay type: functional, cell-based
[16] = target: T2, Oxytocin receptor (Homo sapiens); assay: Activity at human oxytocin receptor expressed in CHO cells assessed as inositol phosphate accumulation up to 10 uM; assay type: functional, cell-based
Method in brief: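 CHO cells stably expressing human OT receptor, seeded 80000 cells/well overnight at 37 °C. Ligands 10 fM to 100 μM (≤1% DMSO) in IP-One stimulation buffer, 30 min at 37 °C with 5% CO₂. IP₁ read by HTRF at 665/620 nm. EC50 (K_act) from sigmoidal curves; Emax as % of 1 μM OT maximum. Triplicate wells, ≥3 experiments.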

[17] = target: T2, Oxytocin receptor (Homo sapiens); assay: Activity at human oxytocin receptor expressed in CHO cells assessed as inhibition of agonist-induced inositol phosphate accumulation at 10 uM; assay type: functional, cell-based; design: scale not given: the % may be the effect or the level left
[18] = target: T4, Vasopressin V2 receptor; assay: Activity at human vasopressin V2 receptor expressed in CHO cells assessed as inhibition of agonist-induced cAMP accumulation at 10 uM; assay type: functional, cell-based
[19] = target: T2, Oxytocin receptor (Homo sapiens); assay: Activity at human oxytocin receptor expressed in CHO cells assessed as inositol phosphate accumulation up to 100 uM; assay type: functional, cell-based; method in brief: as §2
[20] = target: T3, Vasopressin V1a receptor; assay: Activity at human vasopressin V1a receptor expressed in CHO cells assessed as inhibition of agonist-induced inositol phosphate accumulation at 1 uM; assay type: functional, cell-based; design: scale not given: the % may be the effect or the level left; method in brief: as §4
Target sequence in this assay (P37288 whole entry, looked up): as the sequence (P37288 whole entry) above

[21] = target: T1, Oxytocin receptor; assay: Activity at human oxytocin receptor expressed in CHO cells by NFAT-luciferase gene reporter assay; assay type: cell-based
[22] = target: T4, Vasopressin V2 receptor; assay: Activity at human vasopressin V2 receptor expressed in CHO cells by cAMP dynamic 2 assay

Row | Ki ([1]; read-out: Ki) [nM] | Ki ([4]; read-out: Ki) [nM] | Kinact [6] [nM] | Ki ([7]; read-out: Ki) [nM] | Kinact [13] [nM] | Activity [14] | Activity [9] | Kinact [15] | Structure (SMILES) | also measured
1 | 147 | 330 | 271 | > 1000 | – | – | – | – | Cc1cc(C(=O)N2Cc3cnn(C)c3Nc3ccccc32)ccc1CNC(=O)N1CCC[C@H]1C(=S)N1CCCN(C)CC1 | Kact [2]: 0.667 µM; Emax [3]: 58%; Activity [5]: inactive; Kact [8]: 599 nM; Emax [9]: 84%; Activity [10]: 16%; Activity [11]: inactive; Activity [12]: inactive
2 | 111 | 37 | 412 | 6.4 | 557 | inactive | inactive | 1.1 nM | Cc1cc(C(=O)N2Cc3cnn(C)c3Nc3ccccc32)ccc1NC(=O)c1ccccc1-c1ccccc1 | Activity [16]: inactive
3 | 2500 | > 1000 | 754 | 3400 | – | inactive | – | – | Cc1cc(C(=O)N2Cc3cccn3Cc3ccccc32)ccc1CNC(=O)N1CCC[C@H]1C(=S)N1CCCN(C)CC1 | Kact [2]: 110 µM; Emax [3]: 50.6%; Activity [17]: 11%; Emax [9]: 9%; Inhibition [18]: 43%; Activity [19]: inactive
4 | > 5000 | > 5000 | – | – | – | inactive | – | – | CC(=O)NCc1ccc(C(=O)N2Cc3cnn(C)c3Nc3ccccc32)cc1C | Activity [17]: inactive; Activity [10]: inactive; Activity [20]: 27%
5 | 27.8 | 18 | 32.5 | 913 | 14.8 | inactive | inactive | 253 nM | Cc1ccn(-c2ccc(C(=O)N3Cc4cnn(C)c4Nc4ccccc43)cc2C)n1 | –
6 | 109 | 2.74 | 63 | 0.57 | 171 | inactive | inactive | 0.096 nM | O=C(Nc1ccc(C(=O)N2CCCCc3ccccc32)cc1)c1ccccc1-c1ccccc1 | Activity [3]: inactive; EC50 [21]: 63 nM; EC50 [11]: 14 nM; EC50 [22]: 7.6 nM

Row | Structure (SMILES) | Ki ([1]; read-out: Ki) [nM] | Ki ([4]; read-out: Ki) [nM] | Kinact [6] [nM] | Ki ([7]; read-out: Ki) [nM] | Kinact [13] [nM] | Activity [14] | Activity [9] | Kinact [15] | also measured
7 | COc1cc(OC2CCN(C(C)=O)CC2)ccc1C(=O)N1CCC(N2C(=O)OCc3ccccc32)CC1 | – | – | – | – | – | inactive | inactive | inactive | Ki ([1]; cho): Not Active; Activity [3]: inactive; EC50 [21]: 4.6 nM; Ki ([4]; cho): Not Active; Ki ([7]; cho): Not Active; EC50 [11]: 3200 nM; Activity [20]: 18%; EC50 [22]: 37000 nM
